This passage reports Activity and IC50 results from ChEMBL document CHEMBL2203169, “Effect of allyl sulfides from garlic essential oil on intracellular ca2+ levels in renal tubular cells” (J Nat Prod, 2012).

The subject of assay [1] is MDCK. The experiment in a line: Induction of intracellular calcium level in MDCK cells at 25 to 100 uM by Fura-2 in presence of extracellular calcium. It counts as functional, cell-based. The following applies: Canis lupus familiaris. The procedure, abridged:
(§1)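 Trypsinized cells recovered 1 h, then loaded with 2 μM fura-2/AM for 30 min at 25 °C. Cells washed and resuspended in Ca2+-containing medium (2 mM CaCl2, 2 mM HEPES, pH 7.4); 0.5 million cells/mL in a stirred cuvette at 25 °C. Compound added at 30 s and recorded to 250 s. Excitation at 340/380 nm, emission at 510 nm. Calibration used Triton X-100 then 10 mM EGTA; Kd 155 nM. n = 5.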

Assay [2] has as its system MDCK. The experiment in a line: Induction of intracellular calcium level in MDCK cells assessed as sustained phase at 100 uM within 250 secs by Fura-2 in presence of extracellular calcium. The note with it: Canis lupus familiaris. It counts as functional, cell-based. An outline of the steps: as §1
The test system of assay [3] is MDCK. As to the kind of experiment: Induction of intracellular calcium level in MDCK cells assessed as rise in fura-2 340/380 excitation signal ratio at 100 uM treated at 30 secs by Fura-2 in presence of extracellular calcium. It counts as functional, cell-based. The following applies: Canis lupus familiaris. The procedure, abridged: as §1
On the technique in general: Calcium flux is commonly read through the fluorescence of an indicator in the cells.

The subject of assay [4] is MDCK. As to the kind of experiment: Induction of intracellular calcium level in MDCK cells at 100 uM by Fura-2 in calcium free medium in presence of endoplasmic reticulum Ca2+-ATPase inhibitor thapsigargin. It counts as functional, cell-based. The following applies: Canis lupus familiaris. The procedure, abridged:
(§2)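 Fura-2-loaded MDCK suspension (0.5 million cells/mL) in Ca2+-free medium, where CaCl2 was replaced by 0.1 mM EGTA; 25 °C, stirred cuvette. Signals recorded at 340/380 nm excitation and 510 nm emission every 1 s. Store depletion used 1 μM thapsigargin, applied before compound or after 220 s compound preincubation. Phospholipase C tests used 10 μM ATP and 2 μM U73122. [Ca2+]i calculated with Kd 155 nM. Means ± SEM, n = 5.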

Assay [5] concerns MDCK. The experiment in a line: Induction of intracellular calcium level in MDCK cells at 100 uM preincubated 220 secs by Fura-2 in calcium free medium in presence of endoplasmic reticulum Ca2+-ATPase inhibitor thapsigargin. It counts as functional, cell-based. The note with it: Canis lupus familiaris. An outline of the steps:
as §2

Assay [6] concerns MDCK. The experiment in a line: Induction of intracellular calcium level in MDCK cells at 100 uM by Fura-2 in presence of calcium and 1 uM nicardipine L-type calcium channel blocker. It counts as functional, cell-based. The following applies: Canis lupus familiaris. The procedure, abridged: (§3)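 Fura-2-loaded MDCK cells in Ca2+-containing medium at 25 °C, pretreated 1 min with the 1 μM L-type blocker before 100 μM compound was added at 30 s. Response taken as net area under the [Ca2+]i curve from 30 to 250 s, expressed as percent of unblocked control. Means ± SEM of five experiments.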

For assay [7], the system named is MDCK. As to the kind of experiment: Induction of intracellular calcium level in MDCK cells at 100 uM assessed as calcium influx by Fura-2 in presence of calcium and 1 uM verapamil L-type calcium channel blocker. It counts as functional, cell-based. The following applies: Canis lupus familiaris. An outline of the steps: as §3
In assay [8] the test system is MDCK. The experiment in a line: Induction of intracellular calcium level in MDCK cells at 100 uM assessed as calcium influx by Fura-2 in presence of calcium and 1 uM diltiazem L-type calcium channel blocker. The following applies: Canis lupus familiaris. It counts as functional, cell-based. The procedure, abridged: as §3
In assay [9] the test system is MDCK. As to the kind of experiment: Induction of intracellular calcium level in MDCK cells at 100 uM by Fura-2 in presence of calcium and 10 nM phorbol myristate acetate protein kinase C activator. The following applies: Canis lupus familiaris. It counts as functional, cell-based. An outline of the steps: (§4)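 Fura-2-loaded MDCK cells in Ca2+-containing medium (2 mM CaCl2, pH 7.4) at 25 °C, pretreated with 10 nM phorbol myristate acetate or 2 μM GF109203X before 100 μM compound. [Ca2+]i was read from the 340/380 nm fura-2 ratio. n = 5.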

Assay [10] concerns MDCK. The experiment in a line: Induction of intracellular calcium level in MDCK cells at 100 uM by Fura-2 in presence of calcium and 2 uM GF109203 X acetate protein kinase C inhibitor. It counts as functional, cell-based. The note with it: Canis lupus familiaris. An outline of the steps: as §4
The subject of assay [11] is MDCK. As to the kind of experiment: Cytotoxicity against MDCK cells assessed as decrease in cell viability after 16 hrs by tetrazolium salt WST-1 assay. It counts as functional, cell-based. The note with it: Canis lupus familiaris. The procedure, abridged: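 MDCK cells plated at 1 × 10^4 per well and grown 24 h to 70% confluence, then exposed 16 h to compound (0–2 mM range). Cells washed, then incubated 2 h at 37 °C with WST-1; absorbance read at 450 nm. Values expressed as percent of vehicle control (0.1% DMSO). n = 5.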
(In general: Tetrazolium assays rely on reduction of a dye to a coloured formazan, in cell work by metabolically active cells.)

Assay [12] concerns MDCK. The experiment in a line: Cell cycle arrest in MDCK cells assessed as accumulation at G1 phase at 100 uM after 16 hrs by flow cytometric analysis (reference value: 55.7%). It counts as functional, Canis lupus familiaris.
Assay [13] concerns MDCK. The experiment in a line: Cell cycle arrest in MDCK cells assessed as accumulation at S phase at 100 uM after 16 hrs by flow cytometric analysis (reference value: 24.5%). It counts as functional, Canis lupus familiaris. (Flow cytometry measures light scatter and fluorescence of single cells or particles in a stream.)
For assay [14], the system named is MDCK. As to the kind of experiment: Cell cycle arrest in MDCK cells assessed as accumulation at G2/M phase at 100 uM after 16 hrs by flow cytometric analysis (reference value: 19.8%). It counts as functional, Canis lupus familiaris.
The subject of assay [15] is MDCK. As to the kind of experiment: Cell cycle arrest in MDCK cells assessed as accumulation at subG1 phase at 100 uM after 16 hrs by flow cytometric analysis (reference value: 0.5%). It counts as functional, Canis lupus familiaris.
Assay [16] deals with MDCK. The experiment in a line: Induction of intracellular calcium level in MDCK cells at 1 uM by Fura-2 in presence of extracellular calcium. The note with it: Canis lupus familiaris.
The test system of assay [17] is MDCK. As to the kind of experiment: Induction of intracellular calcium level in MDCK cells at 100 uM by Fura-2 in calcium free medium in presence of phospholipase C inhibitor U73122. The note with it: Canis lupus familiaris.
Assay [18] has as its system MDCK. The experiment in a line: Induction of intracellular calcium level in MDCK cells at 50 uM by Fura-2 in presence of calcium relative to diallyl trisulfide. It counts as functional.
In assay [19] the test system is MDCK. As to the kind of experiment: Induction of intracellular calcium level in MDCK cells assessed as net peak value at 10 uM by Fura-2 in calcium free medium. It counts as functional, Canis lupus familiaris. An outline of the steps: as §2
Assay [20] relates to MDCK. The experiment in a line: Induction of intracellular calcium level in MDCK cells at 10 uM by Fura-2 in calcium free medium in presence of 10 uM U73343 inactive analogue of U73122 phospholipase C inhibitor. The note with it: Canis lupus familiaris. It counts as functional, cell-based. An outline of the steps:
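MDCK cells were trypsinized, recovered 1 h, then loaded with 2 μM fura-2/AM for 30 min at 25 °C. They were read in a stirred cuvette at 25 °C (0.5 million cells/mL) in Ca2+-free medium with 0.1 mM EGTA in place of CaCl2. Ex 340/380 nm, em 510 nm, 1 s intervals. Pretreatment was 2 μM U73122 or 10 μM U73343 before ATP. Kd 155 nM; n=5.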

Each structure is given as a SMILES string. The source made the active and inactive calls. The calls are words filed in the database; no cut-off is given here.

Usually IC50 stands for the concentration at which inhibition is half-maximal. `C=CCSSSCC=C` [ALLITRIDIN]: the Activity entry with MDCK [1] is “Dose-dependent effect”; in the assay on MDCK [12] it was 26.8%; in the assay on MDCK [13], 34.6%; in the assay on MDCK [14], 38.6%; with MDCK [15] it was 33.1%. Further, the result in the assay with MDCK [2], in the assay with MDCK [3], in the assay with MDCK [7], in the assay on MDCK [8], in the assay on MDCK [9] and in the assay with MDCK [10] was Active. Besides, in the assay on MDCK [17], the outcome was Active. The outcome in the assay with MDCK [4], in the assay with MDCK [5], in the assay on MDCK [6] and in the assay with MDCK [16] was inactive. Also, the IC50 with MDCK [11] worked out at 0.05 mM.
Take `C=CCSCC=C` [DIALLYL SULFIDE]: the outcome in the assay on MDCK [18] (Canis lupus familiaris) was inactive. Moreover, the Activity entry in the assay on MDCK [11] was “Dose-dependent effect”; in the assay with MDCK [12], 53.3%; in the assay with MDCK [13], 27.7%; with MDCK [14], 19%; in the assay with MDCK [15] it was 1.1%. Also, in the assay with MDCK [11], the IC50 came to 3.26 mM.
Take `Nc1ncnc2c1ncn2[C@@H]1O[C@H](COP(=O)(O)OP(=O)(O)OP(=O)(O)O)[C@@H](O)[C@H]1O` [ADENOSINE TRIPHOSPHATE]: in the assay on MDCK [19], the Activity worked out at 132 nM. Besides, in the assay with MDCK [20], the outcome was Active. In the assay on MDCK [17], the outcome was inactive.
In the case of `C=CCSSCC=C` [DIALLYLDISULFIDE], the Activity with MDCK [18] is 45.6%; in the assay on MDCK [11], “Dose-dependent effect”; in the assay on MDCK [12] it was 53.3%; with MDCK [13] it was 26.8%; in the assay on MDCK [14] it was 20%; in the assay with MDCK [15], 7.1%. Besides, in the assay on MDCK [11], the IC50 came to 1.82 mM.
